# Source: ChEMBL document CHEMBL1135550, “Highly potent geminal bisphosphonates. From pamidronate disodium (Aredia) to zoledronic acid (Zometa)” (J Med Chem, 2002)
# Columns and labels:
# [1] = system: Rattus norvegicus; experiment: Effective dose after subcutaneous administration to TPTX rats for 50% reduction of hypercalcemia; assay type: functional; details: sc
# In short: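 Young male rats (130-150 g) were thyroparathyroidectomized and allowed 4 days to recover, then fasting serum was sampled. Animals with serum Ca above 1.88 mM were discarded, and the rest were randomized into groups of 5. On days 5-8, 1,25(OH)2D3 (125 pmol/kg sc) was given with graded sc doses of bisphosphonate, and total serum calcium was measured. ED50 is the sc dose halving the hypercalcemia.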
# [2] = organism: Mus musculus; experiment: Inhibition of bone mineralization in the calvaria assay of mouse; assay type: functional
# [3] = organism: Mus musculus; experiment: Inhibition of bone resorption in the calvaria assay of mouse; assay type: functional
# [4] = Therapeutic ratio comparing nephrotoxic potential versus bone antiresorptive potency (reciprocal of ED50 (TPTX assay) / the total urinary malate dehydrogenase excretion); assay type: ADME, tissue-based, Urine
# In short: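 Rats received repeated sc injections, with saline-injected controls. Malate dehydrogenase was totalled in units over eight 24-h urine collections from the start of dosing. The ratio is the reciprocal of the TPTX hypercalcemia ED50 (mg/kg) divided by total urinary MDH units.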
# [5] = Ratio of calvaria mineralization to calvaria bone resorption; assay type: functional
# [6] = organism: Mus musculus; experiment: Inhibition of mineralization in the calvaria assay of mouse; assay type: functional
# In short: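 In vitro mineralization assay in mouse calvaria cultures. The read-out is calcium incorporation into the calvaria.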
# [7] = organism: Rattus norvegicus; experiment: Effective dose for increased serum urea level rats after a treatment period of 1 hr in renal tolerability model; assay type: functional
# [8] = organism: Rattus norvegicus; experiment: Effective dose for increased cancellous bone calcium in young intact rats after a treatment period of 10 days; assay type: functional; details: 240 h
# [9] = organism: Rattus norvegicus; experiment: Compound was tested for increased mucosal permeability of perfused ileal loop in rats after a treatment period of 2 hr in intestinal tolerability model; assay type: functional
# [10] = organism: Rattus norvegicus; experiment: Compound was tested for increased urinary excretion of MDH in rats after a treatment period of 14 days in renal tolerability model; assay type: functional, Urine
# [11] = organism: Rattus norvegicus; experiment: Effective dose for increased cancellous bone hydroxy proline in young intact rats after a treatment period of 10 days; assay type: functional; details: 240 h
# [12] = organism: Rattus norvegicus; experiment: Effective dose for increased radiographic bone density in young intact rats after a treatment period of 10 days; assay type: functional; details: 240 h
# [13] = organism: Rattus norvegicus; experiment: Effective dose for increased cancellous bone area in young intact rats after a treatment period of 10 days; assay type: functional; details: 240 h
# [14] = Therapeutic ratio comparing nephrotoxic potential versus bone antiresorptive potency ( reciprocal of ED50 (TPTX assay) / the total urinary malate dehydrogenase excretion); assay type: ADME; details: urine; read-out: Therapeutic ratio
# In short: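 Ratio = (1/TPTX ED50 in mg/kg) ÷ total urinary malate dehydrogenase units, pooled from eight 24-h urine collections after starting repeated sc dosing. ED50 model: young male rats (130-150 g), thyroparathyroidectomized, 4-day recovery; rats with fasting serum Ca above 1.88 mM excluded; groups of 5. Days 5-8: 1,25(OH)2D3 125 pmol/kg sc plus graded sc bisphosphonate. ED50 = dose halving the hypercalcemia (total serum calcium).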
Compound,ED50 [1] [µg/kg],other results
O=P(O)(O)C(O)(CCN1CCC(c2ccccc2)C1)P(=O)(O)O (stereo unspecified),70,
CN(C)C(P(=O)(O)O)P(=O)(O)O,> 3000,
O=P(O)(O)C(N1CCCCC1)P(=O)(O)O,800,
CN(C)CCC(N)(P(=O)(O)O)P(=O)(O)O [LIDADRONIC ACID],> 200,
CN(CCCCCCOc1ccccc1)CCC(O)(P(=O)(O)O)P(=O)(O)O,7500,
CCc1cnc(NC(P(=O)(O)O)P(=O)(O)O)s1,1.5,
CN1CCN(CCC(O)(P(=O)(O)O)P(=O)(O)O)CC1,~400,
O=P(O)(O)C(O)(CCNCCCCc1ccccc1)P(=O)(O)O,1,
O=P(O)(O)C(O)(Cc1nccn1Cc1ccccc1)P(=O)(O)O,25,
O=P(O)(O)C(O)(CCN1CCCC1)P(=O)(O)O,10,
Cc1cccc(OCCCN(C)CCC(O)(P(=O)(O)O)P(=O)(O)O)c1,1.7,
CC(CCc1ccccc1)NCCC(O)(P(=O)(O)O)P(=O)(O)O (stereo unspecified),> 10000,
CN(CCCOc1ccccc1)CCC(O)(P(=O)(O)O)P(=O)(O)O,0.5,IC50 [2]: 9000 nM; IC50 [3]: 40 nM; Therapeutic ratio [4]: 84; Ratio [5]: 225
O=P(O)(O)C(O)(CCN1CCCCCCC1)P(=O)(O)O,> 300,
CCCCCN(C)CCC(O)(P(=O)(O)O)P(=O)(O)O [IBANDRONIC ACID],1.1,
O.O=P(O)(O)C(O)(Cn1ccnc1)P(=O)(O)O [ZOLEDRONIC ACID],,IC50 [3]: 2 nM; IC50 [6]: 30000 nM; ED100 [7]: 38000 µg/kg; ED50 [8]: 0.17 µg/kg; NOL [9]: 10 mM; NOL [10]: > 1000 µg/kg; ED50 [11]: 1.1 µg/kg; ED50 [12]: 1.7 µg/kg; Ratio [5]: 15000; ED50 [13]: 0.071 µg/kg
O=P(O)(O)C(N1CCCCCC1)P(=O)(O)O [N-(HEXAMETHYLENEIMINO)METHYLENEBISPHOSPHONIC ACID],40,
O=P(O)(O)C(O)(CCCN1CCC(c2ccccc2)CC1)P(=O)(O)O,100,
Cc1csc(NC(P(=O)(O)O)P(=O)(O)O)n1,100,
O=P(O)(O)C(Nc1ncc(-c2ccccc2)s1)P(=O)(O)O,> 1000,
CN(CCCc1ccc(Cl)cc1)CCC(O)(P(=O)(O)O)P(=O)(O)O,0.7,
CN(CCCSc1ccccc1)CCC(O)(P(=O)(O)O)P(=O)(O)O,0.33,
CC(=O)NCCC(O)(P(=O)(O)O)P(=O)(O)O,> 1000,

Compound,ED50 [1] [µg/kg],other results
O=P(O)(O)C(NC1CCCCCC1)P(=O)(O)O [INCADRONIC ACID],7,
O=P(O)(O)C(O)(C1CCCCN1)P(=O)(O)O (stereo unspecified),50,
O=P(O)(O)C(O)(CCc1c[nH]cn1)P(=O)(O)O,20,
O=P(O)(O)C(Nc1nc2ccccc2s1)P(=O)(O)O,> 3000,
CN(C)CCC(P(=O)(O)O)P(=O)(O)O,100,
CN(CCCCCCc1ccccc1)CCC(O)(P(=O)(O)O)P(=O)(O)O,1500,
O=P(O)(O)C(O)(CCNCCc1ccccc1)P(=O)(O)O,300,
O=P(O)(O)C(O)(CCCN1CCCC1)P(=O)(O)O,25,
O=P(O)(O)C(O)(CCNCCSc1ccccc1)P(=O)(O)O,> 200,
O=P(O)(O)C(Nc1nccn1Cc1ccccc1)P(=O)(O)O,75,
O=P(O)(O)C(O)(C1CCCNC1)P(=O)(O)O (stereo unspecified),250,
NCCCC(O)(P(=O)(O)O)P(=O)(O)O [ALENDRONIC ACID],8,IC50 [2]: 20000 nM; IC50 [3]: 50 nM; selectivity ratio [14]: 6.6; Ratio [5]: 400
O=P(O)(O)C(O)(Cn1cncn1)P(=O)(O)O,600,
CNCCC(O)(P(=O)(O)O)P(=O)(O)O,~15,
Cn1ccnc1NC(P(=O)(O)O)P(=O)(O)O,5,
CC(N)CC(O)(P(=O)(O)O)P(=O)(O)O (stereo unspecified),3.4,
Cc1ncn(CC(O)(P(=O)(O)O)P(=O)(O)O)c1C,1.5,
CC(C)c1cnc(NC(P(=O)(O)O)P(=O)(O)O)s1,200,
CCN(CCCOc1ccccc1)CCC(O)(P(=O)(O)O)P(=O)(O)O,20,
CCCN(CCCOc1ccccc1)CCC(O)(P(=O)(O)O)P(=O)(O)O,10,
O=P(O)(O)C(O)(C1CNC1)P(=O)(O)O,> 3000,
CN(CCCCOc1ccccc1)CCC(O)(P(=O)(O)O)P(=O)(O)O,4,
O=P(O)(O)C(O)(CCn1ccnc1)P(=O)(O)O,45,

Compound,ED50 [1] [µg/kg],other results
CN(CCCc1ccccc1)CCC(O)(P(=O)(O)O)P(=O)(O)O,1,IC50 [2]: 4000 nM; IC50 [3]: 50 nM; Therapeutic ratio [4]: 120; Ratio [5]: 80
O=P(O)(O)C(O)(CCNCCCOc1ccccc1)P(=O)(O)O,1.2,
O=P(O)(O)C(O)(Cc1ncc[nH]1)P(=O)(O)O,5,
O=P(O)(O)C(O)(C1CCNCC1)P(=O)(O)O,~2500,
O=P(O)(O)C(O)(CCNCCCSc1ccccc1)P(=O)(O)O,7,
O=P(O)(O)C(O)(Cn1cccn1)P(=O)(O)O,> 300,
O=P(O)(O)C(Nc1ncc[nH]1)P(=O)(O)O,~500,
O=P(O)(O)C(O)(CCCCCN1CCC(c2ccccc2)CC1)P(=O)(O)O,> 300,
CP(=O)(O)C(Nc1nccs1)P(C)(=O)O (stereo unspecified),> 10000,
CCCCN(CCCOc1ccccc1)CCC(O)(P(=O)(O)O)P(=O)(O)O,500,
CCCCc1cnc(NC(P(=O)(O)O)P(=O)(O)O)s1,0.9,
O=P(O)(O)C(O)(CCN1CCC(c2ccc(Cl)cc2)C1)P(=O)(O)O (stereo unspecified),3.5,
CN(CCCOc1ccc(Cl)cc1)CCC(O)(P(=O)(O)O)P(=O)(O)O,1.3,
CCN(CC)CCC(O)(P(=O)(O)O)P(=O)(O)O,3,
CN(CCCCc1ccccc1)CCC(O)(P(=O)(O)O)P(=O)(O)O,0.4,
O=P(O)(O)C(Nc1nccs1)P(=O)(O)O,5,
NCC(O)(P(=O)(O)O)P(=O)(O)O,150,
CCCCCN(C)C(C)CC(O)(P(=O)(O)O)P(=O)(O)O (stereo unspecified),65,
O=P(O)(O)C(O)(CCN1CCN(c2ccccc2)CC1)P(=O)(O)O,> 10000,
CN(CCc1ccccc1)CCC(O)(P(=O)(O)O)P(=O)(O)O,1.4,IC50 [2]: 30000 nM; IC50 [3]: 20 nM; Therapeutic ratio [4]: 19; Ratio [5]: 1500
O=P(O)(O)C(O)(CCNCCCc1ccccc1)P(=O)(O)O,20,
CN(CCCOc1ccccc1)CCCC(O)(P(=O)(O)O)P(=O)(O)O,100,
CCCc1cnc(NC(P(=O)(O)O)P(=O)(O)O)s1,2,

Compound,ED50 [1] [µg/kg],other results
Cc1[nH]cnc1CC(O)(P(=O)(O)O)P(=O)(O)O,1.5,
O=P(O)(O)C(O)(Cc1c[nH]cn1)P(=O)(O)O,0.3,
CN(CCOc1ccc(Cl)cc1)CCC(O)(P(=O)(O)O)P(=O)(O)O,1.7,
CC(CC(O)(P(=O)(O)O)P(=O)(O)O)N(C)C (stereo unspecified),18,
NCCCCCC(O)(P(=O)(O)O)P(=O)(O)O [NERIDRONIC ACID],60,
O=P(O)(O)C(Nc1nc2ccccc2[nH]1)P(=O)(O)O,> 10000,
O=P(O)(O)C(Nc1ncc(CCc2ccccc2)s1)P(=O)(O)O,2.7,
Cc1cnc(NC(P(=O)(O)O)P(=O)(O)O)s1,1.5,IC50 [2]: 15000 nM; IC50 [3]: 40 nM; Therapeutic ratio [4]: 4.5; Ratio [5]: 375
NCCCCC(O)(P(=O)(O)O)P(=O)(O)O,20,
O=P(O)(O)C(N1CCCC1)P(=O)(O)O,> 2000,
O=P(O)(O)C(O)(CCN1CCC(c2ccccc2)CC1)P(=O)(O)O,~11,
CCCN(C)CCC(O)(P(=O)(O)O)P(=O)(O)O,3,
CN(CCCOc1ccc(F)cc1)CCC(O)(P(=O)(O)O)P(=O)(O)O,0.6,
COc1ccc(OCCCN(C)CCC(O)(P(=O)(O)O)P(=O)(O)O)cc1,1.2,
CN(CCCSc1ccc(Cl)cc1)CCC(O)(P(=O)(O)O)P(=O)(O)O,7.8,
O=P(O)(O)C(O)(CCN1CCC(c2cccc(F)c2)CC1)P(=O)(O)O,30,
O=P(O)(O)C(O)(CCCCCN1CCCC1)P(=O)(O)O,250,
CN(C)CCC(O)(P(=O)(O)O)P(=O)(O)O [OLPADRONIC ACID],12,
O=P(O)(O)C(O)(CCN1CCCCCC1)P(=O)(O)O,25,
O=P(O)(O)C(Cc1nccs1)P(=O)(O)O,200,
O=P(O)(O)C(O)(CCN1CCCCC1)P(=O)(O)O,5.6,
Cn1ccnc1CC(O)(P(=O)(O)O)P(=O)(O)O,0.6,
O=P(O)(O)C(O)(Cc1c[nH]c(-c2ccccc2)n1)P(=O)(O)O,> 3000,
